# Reference: PubChem BioAssay AID504597 (Broad Institute, 2011)
# System: U2OS HRE-luciferase reporter, luminescence, HIF activation
# Assay: HIF-driven HRE reporter activators, dose response, U2OS cells, luminescence, dry powder, set 9 (AID 504597)
# How it was run: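 System: U2OS cells carrying 3×HRE-luciferase reporter / Amount: 6,000 cells/well / Measured by: Steady-Glo luciferase luminescence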
row,SMILES,AC40
1,CC(C)(C)c1ccc(CNc2nc(-c3ccccn3)nnc2-c2ccccc2)cc1,546 nM
2,c1ccc(CCNc2nc(-c3ccccn3)nnc2-c2ccccc2)cc1,3210 nM
3,CC(C)(C)CCNc1nc(-c2ccccn2)nnc1-c1ccccc1,1020 nM
4,c1ccc(-c2ccc(CNc3nc(-c4ccccn4)nnc3-c3ccccc3)cc2)cc1,461 nM
5,Clc1cccc(CNc2nc(-c3ccccn3)nnc2-c2ccccc2)c1,1480 nM
6,c1ccc(-c2cccc(CNc3nc(-c4ccccn4)nnc3-c3ccccc3)c2)cc1,816 nM
